Laboratory results taken from PubChem BioAssay.
Values without a mark were called inactive. Results filed as inconclusive are left out. The source made the active and inactive calls.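 The calls were made as follows, unless noted: active = RAM network inhibition above 8.4% in each of two replicates, 3 SD over the compound average; inconclusive = above 8.4% inhibition in only one replicate; inactive = 8.4% inhibition or less in each replicate.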

Legend:
[1] = S. cerevisiae growth inhibition in permissive medium (OD615), pilot counter-assay for S. cerevisiae lifespan shortening project, permissive growth control (AID 705;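 active = growth inhibition above 25% in both replicates, a cutoff set 3 SD above the mean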); conditions: OD615, 24 h, at 10 µM, stronger effect = higher value
Method in brief: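 System: S. cerevisiae with engineered DeaD lifespan system. Medium: SC raffinose/galactose permissive medium. Doses: single compound dose of 10 µM, 0.25% DMSO final. Schedule: 24 h exposure, 30 °C. Measured by: OD615 turbidity read. Read-out: growth inhibition.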

[2] = S. cerevisiae growth inhibition in restrictive medium, OD615, pilot screen, restrictive growth control, yeast lifespan reduction project (AID 706;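 active = growth inhibition above a set limit, 3 SD over mean compound inhibition, in both replicates, cut at about 43% in these data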;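 also: modified DeaD lifespan yeast strain shifted to restrictive glucose medium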); conditions: OD615, 48 h, at 10 µM, stronger effect = higher value
Method in brief: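 Assay system – genetically modified Saccharomyces cerevisiae, DeaD replicative lifespan assay strain · Medium – CSMM-D glucose medium · Doses – 10 µM compound, 0.25% DMSO · Times – 4 h pre-incubation, 48 h exposure at 30 °C · Signal – optical density at 615 nm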

[3] = doxorubicin toxicity protection in MRP-1 cells – H69AR cells, CellTiter-Glo, duplicate, MRP-1 activator project, pilot screen (AID 807;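 active = viability increase at or above a cutoff of the median across tested compounds plus 3 SD, cut at about 8.5% in these data, passing the limit was not always enough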;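 also: compound pretreatment 18-22 h then 72 h combined with doxorubicin; 0% = doxorubicin alone and 100% = vehicle without doxorubicin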); conditions: H69AR viability with doxorubicin, CellTiter-Glo luminescence; at 10 µM; stronger effect = higher value
[4] = viability of HCT116 without oncogenic beta-catenin – human colon tumor cells, pilot screen (AID 823;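 active = cell viability at or below a set limit in both duplicate runs, the limit being the all-compound median minus 4 SD, cut at about 23% in these data, passing the limit was not always enough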;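 also: 0% = wells killed by 20 µM Hyamine and 100% = untreated DMSO cell wells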); conditions: HCT116 beta-catenin knockout viability, CellTiter-Glo, 60 h; at 10 µM; stronger effect = lower value
[5] = viability of PTEN-null HCT116 cells – cell-based, HCT116 clonal line, CellTiter-Glo, pilot screen (AID 824;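 active = viability at or below 27.92% in each of two runs, the all-compound median minus 4 SD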;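 also: 0% = 20 µM Hyamine control and 100% = vehicle cell control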); conditions: HCT116 PTEN-deleted viability, 60 h, at 10 µM, stronger effect = lower value
[6] = RAM pathway blockade in budding yeast – dse1pr::URA3 reporter, 5-FOA selection, pilot screen (AID 869;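 active = inhibition over a set limit, the all-compound mean plus 3 SD, in both replicate runs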;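 also: 0% = DMSO wells with no growth and 100% = 10 µM 1-NA-PP1 with full growth; RAM network block rescues cells from 5-FOA so hits raise OD615 growth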); conditions: S. cerevisiae dse1pr::URA3 5-FOA growth, OD615, 2 d; at 10 µM; stronger effect = higher value; strain carries analog-sensitive mutant Cbk1 kinase
[7] = RAM signaling pathway blockade in yeast – S. cerevisiae, Pdr1DBD-CYC8 efflux-inhibited sensitized strain, primary screen (AID 1298);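 also: 0% = DMSO untreated cells without growth and 100% = 10 µM 1-NA-PP1 full growth; higher means more yeast growth rescued from 5-FOA killing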; conditions: S. cerevisiae cbk1-as DSE1-URA3 strain, 5-FOA growth OD615, 2 d; at 50 µM; stronger effect = higher value

SMILES	growth inhibition [1] [%]	growth inhibition [2]	viability increase [3] [%]	viability [4] [%]	viability [5] [%]	inhibition [6] [%]	RAM network inhibition [7] [%]
Cc1ccc(Cn2nnc3c(=O)n(CC(=O)c4ccccc4)cnc32)cc1	-5.55	-9.49%	-2.92	96.7	91.5	3.42	5.01
Cn1c(=O)c2c(nc(N3CCN(Cc4ccccc4)CC3)n2CCSc2ncccn2)n(C)c1=O	-9.24	-14%	-0.19	100	106	1.07	2.77
CCOC(=O)CSc1nc2ccccc2c(=O)[nH]1	-13.4	-17.3%	-0.36	105	100	1.74	3.03
COc1ccc(Cl)cc1C(=O)NCC(C)C	6.51	8.17%	-0.38	95.7	90.4	2.71	4.05
O=C(CC1SC(=Nc2ccccc2)N(CCCO)C1=O)Nc1ccc(Cl)cc1 (configuration not stated)	-6.75	-7.97%	-6.7	48.1	42.1	0.52	1.29
O=C(Cc1c(F)cccc1Cl)c1ccc(O)cc1O	-10.5	-0.825%	-0.88	99.8	100	0.3	-1.74
Cc1ccccc1C(=O)Nc1ccc2nc3n(c(=O)c2c1)CCC3	-2.17	0.31%	0.79	106	104	0.085	4.34
Cc1cc2n(c1)CCn1c(C)ccc1-2	18.4	14.5%	-2.98	97.8	96.9	1.99	2.57
COc1ccc(-c2nc(C#N)c(NCCN(C)C)o2)cc1	-5.38	-5.11%	-0.95	101	97.5	0.355	3.09
COCCn1c(=O)[nH]c2cc(C(=O)NCCN3CCN(c4ccccc4)CC3)ccc2c1=O	-5.1	7.77%	-0.22	92.5	93.2	1.11	3.35
O=C(Nc1ccc2c(c1)OCO2)C(c1ccccc1)N1CCCCC1 (configuration not stated)	-3.12	0.37%	-1.69	80.6	93.2	1.16	2.51
O=C(NCC(c1cccnc1)N1CCN(c2ccccc2F)CC1)c1ccccc1 (configuration not stated)	-9.54	-2.34%	-4.21	88.5	82.4	1.75	1.21
Cc1ccccc1N1C(=O)C(Cl)=C(N2CCN(c3ccccc3)CC2)C1=O	-5.42	-12.1%	-2.29	101	109	0.515	1.87
O=C(Nc1sc2c(c1C(=O)O)CCCCC2)c1ccco1	-3.7	-9.4%	-1.32	88.7	78.5	-0.91	-1.46
COC(=O)c1nnn(Cc2ccccc2)c1N	-6.96	-7.86%	-1.68	103	98.8	0.585	0.17
CCOC(=O)c1c(C)nc(-c2ccccc2)nc1NC(C)=O	-15.7	-5.61%	-0.84	92	89.5	1.92	7.29
CSc1nnc(-c2ccco2)n1-c1ccccc1	-6.73	6.08%	-0.4	94.6	90	2.92	5.77
CCCCn1c(CCNC(=O)CCC)nc2ccccc21	-9.84	4.55%	-0.74	99.1	108	2.43	-0.53

SMILES	growth inhibition [1] [%]	growth inhibition [2]	viability increase [3] [%]	viability [4] [%]	viability [5] [%]	inhibition [6] [%]	RAM network inhibition [7] [%]
COc1ccc(C2CC(c3ccccc3C)n3nc(N)nc3N2)cc1 (configuration not stated)	1.94	17.8%	0.56	96.1	87.6	2.3	1.89
O=C(CSc1ccc2nnc(-c3ccc(Cl)cc3)n2n1)N1CCN(c2ccccc2)CC1	20.5	63.7% (active)	-3.11	96.6	85.5	-0.195	3.08
O=C(COc1ccc(F)cc1)Nc1nccs1	-3.23	4.43%	2.32	103	90.2	3.26	5.34
COc1c(Cl)ccc(Cl)c1C(=O)OCC(=O)O	-7.06	-27.7%	-2.73	86	86.9	1.39	4.54
CC(=O)Nc1ccc(OCC=C(Cl)Cl)cc1	2.81	5.66%	1.02	97.2	102	0.805	1.16
COc1ccc(C2=NOC(C(=O)N3CCN(c4ccccc4OC)CC3)C2)cc1 (configuration not stated)	-7.36	0.135%	2.8	99.9	88.5	2.17	4.09
O=C(C1CCN(S(=O)(=O)c2ccc(F)cc2)CC1)N1CCOCC1	-6.2	-6.82%	0.84	103	103	2.23	1.75
C=CCn1c(CCCNC(=O)C(C)(C)C)nc2ccccc21	-10.7	-20.9%	-1.33	99.7	96.1	0.295	5.54
CCOC(=O)c1c(C)c(-c2ccccc2)n(CC(=O)N2CCN(C)CC2)c1C	-19	-24.2%	-2.94	102	102	2.83	2.67
Cc1cc(C)n(/N=C/c2c[nH]c3ccccc23)c(=O)c1	-12.3	-5.84%	-3.53	100	102	0.785	2.38
CCCc1ccc(OCC(O)CN2CCN(c3ccccc3)CC2)cc1 (configuration not stated)	4.55	3.57%	-0.47	83	81.6	0.325	1.55
CC(C)c1cc(NC(=O)CSc2nnc(-c3ccccc3F)n2C)on1	-6.68	2.08%	0.77	98	101	0.705	3.69
O=C(NCCCNC(=O)c1ccco1)c1ccco1	-0.405	0.005%	-2.35	99.9	107	-0.525	0.16
O=S(=O)(Nc1ccc(-c2nc3cccnc3s2)cc1)c1cccs1	-4.44	-6.65%	-1.73	110	95.6	1.79	3.74
COc1ccc(NC2=C(C)C(=O)CC2)cc1	7.55	-3.12%	-4.82	65.9	69.5	0.505	1.49
Cc1ccc(Cl)cc1N1CCN(C(=O)COc2ccc(S(=O)(=O)NC(C)C)cc2)CC1	4.32	-7.2%	-4.67	37.3	54.8	1	6.06
O=C(CSc1ncnc2c1oc1ccccc12)NCc1ccc(F)cc1	-0.505	-4.67%	-3.33	68.6	81	-0.055	-2.13
COc1cc2[nH]c(=O)n(CCC(=O)NC3CCN(Cc4ccccc4)CC3)c(=O)c2cc1OC	-0.585	-8.45%	-1.84	101	94.3	2.09	-0.53
